Source: ChEMBL document CHEMBL2434913 (Bioorg Med Chem Lett, 2013)
pIC50: −log10 of the molar value.

Experiments:
[1] = target: T1, Prostaglandin G/H synthase 2 (Mus musculus) (UniProt Q05769); test: Inhibition of purified mouse COX-2 assessed as inhibition of PGE2/PGD2 formation preincubated at 10 uM for 3 mins before arachidonic acid substrate addition measured after 30 seconds by LC-MS-MS method
T1 sequence (whole entry): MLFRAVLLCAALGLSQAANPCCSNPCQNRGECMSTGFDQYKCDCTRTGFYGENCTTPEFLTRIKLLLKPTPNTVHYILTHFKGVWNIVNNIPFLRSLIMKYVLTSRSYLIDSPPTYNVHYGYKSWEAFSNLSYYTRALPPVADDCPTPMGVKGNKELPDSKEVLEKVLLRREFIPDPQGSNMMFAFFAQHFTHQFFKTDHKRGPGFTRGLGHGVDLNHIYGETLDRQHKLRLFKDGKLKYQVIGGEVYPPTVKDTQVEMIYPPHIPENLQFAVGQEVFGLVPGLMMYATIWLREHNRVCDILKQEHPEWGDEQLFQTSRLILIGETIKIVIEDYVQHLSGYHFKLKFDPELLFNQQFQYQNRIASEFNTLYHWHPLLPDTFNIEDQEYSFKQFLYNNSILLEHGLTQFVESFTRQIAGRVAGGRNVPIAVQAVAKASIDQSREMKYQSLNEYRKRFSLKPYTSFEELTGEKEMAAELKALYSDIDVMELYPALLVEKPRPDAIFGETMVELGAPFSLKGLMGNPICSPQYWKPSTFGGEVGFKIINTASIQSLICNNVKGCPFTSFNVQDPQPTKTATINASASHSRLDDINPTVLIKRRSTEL
Procedure, shortened: (§1)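 Purified murine COX-2 (50 nM) preincubated 3 min with test agent at 10 µM in DMSO, alongside a solvent control. Then 2-AG or AA added at 5 µM, 37 °C, for 30 s. Read-out is percent inhibition of substrate oxygenation versus control. Mean ± SD, n = 6.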

[2] = target: T2, Prostaglandin G/H synthase 2 (Mus musculus, UniProt Q05769); test: Inhibition of purified mouse COX-2 assessed as inhibition of PGE2/PGD2 formation preincubated for 3 mins before arachidonic acid substrate addition measured after 30 seconds by LC-MS-MS method
T2 sequence (Q05769 whole entry): T1 sequence (whole entry)

[3] = target: T2, Prostaglandin G/H synthase 2; test: Inhibition of purified mouse COX-2 assessed as inhibition of PGE2-G/PGD2-G formation preincubated for 3 mins before 2-AG substrate addition measured after 30 seconds by LC-MS-MS method
[4] = target: T1, Prostaglandin G/H synthase 2 (Mus musculus); test: Inhibition of purified mouse COX-2 assessed as inhibition of PGE2-G/PGD2-G formation preincubated at 10 uM for 3 mins before 2-AG substrate addition measured after 30 seconds by LC-MS-MS method; procedure, shortened: as §1

**Q.** Which results are given for `O=C(O)Cc1ccccc1Nc1c(Cl)cc(Br)cc1Cl`?
**A.** inhibition [1]: 55%; pIC50 [2]: 6.85; pIC50 [3]: 7.22

**Q.** Which inhibition [1] does the source give for `Cc1ccc(Nc2ccccc2)c(CC(=O)O)c1` here?
**A.** Its inhibition is 10%.

**Q.** And the inhibition [4]?
**A.** The inhibition was 0%.

**Q.** Which results are given for `Cc1ccc(Nc2c(C)cccc2F)c(CC(=O)O)c1`?
**A.** inhibition [1]: 0%; inhibition [4]: 0%

**Q.** Which results are given for `Cc1ccc(Nc2c(Cl)cc(Cl)cc2Cl)c(CC(=O)O)c1`?
**A.** inhibition [1]: 32%; pIC50 [3]: 7.15

**Q.** `O=C(O)Cc1ccccc1Nc1c(F)cccc1F` was tested. Which pIC50 [3] did it give?
**A.** Its pIC50 is 5.92.

**Q.** For `Cc1cccc(F)c1Nc1ccccc1CC(=O)O`, which inhibition [1] is on record?
**A.** The inhibition was 0%.

**Q.** And the inhibition [4]?
**A.** Its inhibition is 15%.

**Q.** Which results are given for `Cc1ccc(Nc2c(F)cccc2F)c(CC(=O)O)c1`?
**A.** inhibition [1]: 0%; pIC50 [3]: 6.00

**Q.** With `O=C(O)Cc1ccccc1Nc1ccccc1F` as the compound, how does the inhibition [1] read?
**A.** The inhibition was 0%.

**Q.** What about the inhibition [4] of the same compound?
**A.** Its inhibition is 25%.

**Q.** How did the pIC50 [3] turn out when `O=C(O)Cc1ccccc1Nc1c(F)cccc1Cl` was run?
**A.** The pIC50 was 7.40.

**Q.** Which results are given for `Cc1ccc(Nc2ccccc2F)c(CC(=O)O)c1`?
**A.** inhibition [1]: 0%; pIC50 [3]: 5.74

**Q.** Which inhibition [1] does the source give for `Cc1ccc(Nc2c(Cl)cccc2Cl)c(CC(=O)O)c1` here?
**A.** The inhibition was 60%.

**Q.** What about the pIC50 [2] of the same compound?
**A.** The pIC50 was 6.70.

**Q.** What about the pIC50 [3] of the same compound?
**A.** Its pIC50 is 7.52.

**Q.** How did the inhibition [1] turn out when `Cc1ccc(Nc2ccccc2Cl)c(CC(=O)O)c1` was run?
**A.** Its inhibition is 0%.

**Q.** What about the pIC50 [3] of the same compound?
**A.** Its pIC50 is 7.22.

**Q.** How did the pIC50 [3] turn out when `O=C(O)Cc1ccccc1Nc1ccccc1Cl` was run?
**A.** The pIC50 was 5.41.
